The test system of data set [1] is Rattus norvegicus. Nature of the data set: Antiosteoporotic activity in Sprague-Dawley rat model of OVX-induced bone loss assessed as increase in number of trabeculae at 30 mg/kg, ig administered for 3 months with 1 day break after 6 consecutive days administration. The format is functional, organism-based. The method, boiled down:
(§1)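 Female SD rats given bilateral ovariectomy (sham: fat tissue removed instead), adapted 1 week beforehand; dosing began on postoperative day 10, n = 10 per group. Test drugs as 3 mg/mL suspension by gavage; raloxifene hydrochloride at 0.5 mg/mL. Controls got water. Tetracycline 30 mg/kg ip 16 and 3 days before euthanasia. Tibia stained sections give trabecular morphology and TBV%. BMD of L4-6 measured by densitometry under pentobarbital 45 mg/kg anaesthesia. Reported as mean ± SD.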

Data set [2] concerns Rattus norvegicus. Nature of the data set: Antiosteoporotic activity in Sprague-Dawley rat model of OVX-induced bone loss assessed as increase in trabecular bone mineral density at 30 mg/kg, ig administered for 3 months with 1 day break after 6 consecutive days administration. The format is functional, organism-based. The method, boiled down: as §1
The nature of data set [3]: in vitro. To be noted: human.
Data set [4] is described as follows: Permeability across apical to basolateral side in human Caco-2 cells assessed as transepithelial electrical resistance at 10 uM incubated for 2 hrs LC-MS/MS analysis. The format is ADME, cell-based. To be noted: caco-2, 2 h. The method, boiled down: (§2)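 Caco-2 monolayers, apical to basolateral direction. Plates preincubated 30 min at 37 °C, then exposed to 10 µM compound for 2 h at 37 °C without shaking. Donor and receiver samples were quenched, centrifuged and measured by LC/MS/MS, in duplicate. Papp calculated from receiver concentration, area and time. Monolayer integrity checked by TEER and by Lucifer yellow leakage (30 min, 37 °C, ex 485/em 530 nm).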

Data set [5] has as its system Rattus norvegicus. Nature of the data set: Antiosteoporotic activity in Sprague-Dawley rat model of OVX-induced bone loss assessed as increase in trabecular bone volume at 30 mg/kg, ig administered for 3 months with 1 day break after 6 consecutive days administration. The format is functional, organism-based. The method, boiled down:
as §1

Data set [6] can be described thus: Apparent permeability across apical to basolateral side in human Caco-2 cells at 10 uM incubated for 2 hrs LC-MS/MS analysis. Format: ADME, cell-based. The note with it: for Papp A→B at 2 h, 10 µM: Caco-2. The method, boiled down: as §2
Data set [7] in a line: Permeability across apical to basolateral side in human Caco-2 cells assessed as […] yellow leakage at 10 uM incubated for 2 hrs LC-MS/MS analysis. Format: ADME, cell-based. The note with it: caco-2, 2 h. Put shortly:
as §2

In data set [8] the test system is Rattus norvegicus. Kind of data set: Antiosteoporotic activity in Sprague-Dawley rat model of OVX-induced bone loss assessed as increase in thickness of trabeculae at 30 mg/kg, ig administered for 3 months with 1 day break after 6 consecutive days administration. The format is functional, organism-based. Put shortly: as §1
Data set [9] can be described thus: in vitro. To be noted: human. The source holds these as a separate data set.
Data set [10] relates to Rattus norvegicus. Kind of data set: Antiosteoporotic activity in Sprague-Dawley rat model of OVX-induced bone loss assessed as narrowed gap between trabeculae at 30 mg/kg, ig administered for 3 months with 1 day break after 6 consecutive days administration. Format: functional, organism-based. The method, boiled down:
as §1

The nature of data set [11]: Toxicity in Kunming mouse assessed as organism death administered orally for 3 days and observed for 17 days starting from drug administration. The note with it: in vivo, po, 408 h, time 17 day.
The nature of data set [12]: Solubility in PBS buffer at pH 7.4 assessed as precipitation of compound at 1250 nM. The format is physicochemical. The note with it: pH 7.4, 1.25 µM.
A short description of data set [13]: Solubility in PBS buffer at pH 7.4 assessed as precipitation of compound at 625 nM. Format: physicochemical. To be noted: pH 7.4, 0.625 µM.
Data set [14] is described as follows: Solubility in PBS buffer at pH 7.4 assessed as precipitation of compound at 312.5 nM. The format is physicochemical. To be noted: pH 7.4, 0.3125 µM.
Data set [15] can be described thus: Solubility in PBS buffer at pH 7.4 assessed as precipitation of compound at 5000 nM. The format is physicochemical. The note with it: pH 7.4, 5 µM.
Data set [16] can be described thus: Solubility in PBS buffer at pH 7.4 assessed as precipitation of compound at 2500 nM. The format is physicochemical. To be noted: pH 7.4, 2.5 µM.
Data set [17] can be described thus: Solubility in PBS buffer at pH 7.4 assessed as precipitation of compound at 156.25 nM. The format is physicochemical. The note with it: pH 7.4, 0.15625 µM.
Data set [18] in a line: Solubility in PBS buffer at pH 7.4 assessed as precipitation of compound at 10000 nM. Format: physicochemical. To be noted: pH 7.4, 10 µM.

Activity calls are given as the source filed them. The rule behind the calls is not given here.

Turning to `CC(=O)c1cc2ccccc2s1`, the outcome in the data set with Rattus norvegicus [1], in the data set on Rattus norvegicus [2], in the data set with Rattus norvegicus [5], in the data set on Rattus norvegicus [8] and in the data set with Rattus norvegicus [10] was Active. Also, in the data set “in vitro [3]” (liver microsomes), the half-life at 0.5 h, 100 µM came to 1.25 min. The Activity in data set [4] is 351 Ω·cm²; in [7], 0.179%. In addition, the Papp A→B at 2 h, 10 µM in data set [6] came out at 22.1 ×10⁻⁶ cm/s. The same compound yielded a microsomal CLint at 0.5 h, 100 µM in the data set “in vitro [9]” (liver microsomes) of over 300 µL/min/mg.

For `COc1ccc2cc(C(=O)OCCP(=O)(O)O)oc2c1`, the outcome in the data set with Rattus norvegicus [2] and in the data set with Rattus norvegicus [5] was Active.

Consider `COc1ccc2cc(C(=O)OCCCN(C)C)sc2c1.CS(=O)(=O)O`, for which, in [11], the LD50 is listed as over 500 mg/kg/day.

In the case of `COc1ccc2cc(C(=O)OCCCN(C)C)sc2c1` [listing 1 of 2 here], the outcome in the data set on Rattus norvegicus [2] and with Rattus norvegicus [5] was Active.

As for `CS(=O)(=O)O.O=C(OCCN1CCOCC1)c1cc2cc3c(cc2s1)OCO3`, the LD50 in [11] is reported as over 500 mg/kg/day.

As to `COc1ccc2cc(C(=O)OCCN(C)C)oc2c1`, the result with Rattus norvegicus [1], with Rattus norvegicus [2], in the data set with Rattus norvegicus [5], in the data set with Rattus norvegicus [8] and with Rattus norvegicus [10] was Active.

Turning to `CC[C@H]1OC(=O)[C@H](C)[C@@H](O[C@H]2C[C@@](C)(OC)[C@@H](O)[C@H](C)O2)[C@H](C)[C@@H](O[C@@H]2O[C@H](C)C[C@H](N(C)C)[C@H]2O)[C@](C)(O)C[C@@H](C)C(=O)[C@H](C)[C@@H](O)[C@]1(C)O` [ERYTHROMYCIN], the Activity in data set [4] was 396 Ω·cm²; in data set [7], 0.137%. Further, the Papp in [6] (caco-2, 2 h, 10 µM) was 0.0324 10^-6 cm/s.

Turning to `COc1ccc2cc(C(=O)OCCN(C)C)oc2c1.CS(=O)(=O)O`, in [11], the LD50 is given as over 500 mg/kg/day.

Consider `CCOc1ccc(NC(C)=O)cc1` [PHENACETIN], for which the half-life at 0.5 h, 100 µM in the data set “in vitro [3]” (microsomes) worked out at 26.5 min. The microsomal CLint at 0.5 h, 100 µM in the data set “in vitro [9]” (liver microsomes) was 26.2 µL/min/mg.

As for `O=C(OCCN1CCOCC1)c1cc2cc3c(cc2s1)OCO3`, the outcome with Rattus norvegicus [2] and with Rattus norvegicus [5] was Active.

In turn, `COCCc1ccc(OCC(O)CNC(C)C)cc1` (stereo unspecified) [METOPROLOL] registered a half-life at 0.5 h, 100 µM in the data set “in vitro [3]” (microsomes) of 159 min. The values for the Activity in data set [4] and in data set [7] were 326 Ω·cm² and 0.154%, respectively. Further, the Papp A→B at 2 h, 10 µM in data set [6] was 32.6 ×10⁻⁶ cm/s. In the data set “in vitro [9]” (liver microsomes), this compound displayed an intrinsic clearance (microsomal CLint) at 0.5 h, 100 µM of 4.35 µL/min/mg.

In “in vitro [3]” (microsomes), `CN(C)CCCOc1nn(Cc2ccccc2)c2ccccc12` [BENZYDAMINE] returned a half-life at 0.5 h, 100 µM of 43.1 min. The microsomal CLint at 0.5 h, 100 µM in the data set “in vitro [9]” (microsomes) came to 16.1 µL/min/mg.

Turning to `O=C(O)Cc1ccccc1Nc1c(Cl)cccc1Cl` [DICLOFENAC], the microsomal CLint at 0.5 h, 100 µM in the data set “in vitro [9]” (microsomes) amounted to 197 µL/min/mg.

Consider `COc1ccc2cc(C(=O)OCCCN(C)C)sc2c1` [listing 2 of 2 here], for which the solubility result in data set [12] is “Insoluble”; in data set [13] it was “Soluble”; in data set [14] it was “Soluble”; in data set [15], “Insoluble”; in data set [16], “Insoluble”; in [17], “Soluble”. Further, the solubility result in data set [18] was “Insoluble”.

For `CCOC(=O)c1cc2cc3c(cc2s1)OCO3`, the solubility entry is reported as “Insoluble” in data set [12]; “Insoluble” in [13]; “Insoluble” in data set [14]; “Insoluble” in data set [15]; “Insoluble” in [16]; “Soluble” in data set [17]. For the same compound, in data set [18], the solubility entry is on record as “Insoluble”.

Regarding `COc1ccc2cc(C(=O)OCP(=O)(O)O)oc2c1`, the solubility entry in data set [12], in data set [13], in data set [14], in [15], in data set [16] and in data set [17] was “Soluble” throughout. Also, the solubility result in data set [18] is “Insoluble”.

Take `COc1ccc2cc(C(=O)N(C)CCN(C)C)oc2c1`: the solubility entry in data set [12] is “Soluble”; in [13], “Soluble”; in data set [14] it was “Soluble”; in data set [15] it was “Insoluble”; in data set [16], “Soluble”; in [17] it was “Soluble”. Moreover, the solubility result in data set [18] is “Insoluble”.

Take `CCOC(=O)c1cc2ccc(OC)cc2s1`: the solubility entry in data set [12], in [13], in [14], in data set [15], in data set [16] and in data set [17] was “Insoluble” in each case. For the same compound, the solubility result in data set [18] was “Insoluble”.

With `COc1ccc2cc(C(=O)OCCP(=O)([O-])[O-])oc2c1.[Na+].[Na+]`, the LD50 in [11] is listed as over 500 mg/kg/day.

Turning to `CN/C(=N/CCSCc1nc[nH]c1C)NC#N` [CIMETIDINE], the Activity in [4] is 318 Ω·cm²; in [7] it was 0.134%. Also, the Papp A→B at 2 h, 10 µM in data set [6] amounted to 0.679 ×10⁻⁶ cm/s.
